Measurements from different studies.
Compare with care: the assays were run in different laboratories.
ST14: Suppressor of tumorigenicity 14 protein (ST14, Homo sapiens, UniProt Q9Y5Y6)
CDK2 with cyclin A2: Cyclin-dependent kinase 2, with cyclin A2 (CDK2, Homo sapiens, UniProt P24941)

CC(C)Oc1ccc(S(=O)(=O)c2ccc(Oc3cc(OCC(N)=O)c(C(=O)C(Cl)Cl)cc3[N+](=O)[O-])cc2)cc1  inhibition ([Pyruvate dehydrogenase (acetyl-transferring)] kinase isozyme 4, mitochondrial (PDK4, Homo sapiens, UniProt Q16654); enzyme activity, inhibitor, ATP luminescence; 10 µM): 31.5%
C=CC[C@H](NC(=O)[C@H](Cc1cscn1)NC(=O)CCc1ccccc1)C(=O)N[C@@H](CCCNC(=N)N)C(=O)c1nc2ccccc2s1  remaining activity (ST14; enzyme activity, inhibitor; 0.1 µM): 41%
CC(=O)Nc1c(N)nc(SCC(=O)N/N=C/c2ccc([N+](=O)[O-])cc2)[nH]c1=O  inhibition (CDK2 with cyclin A2; enzyme activity, inhibitor; 5 nM): 8.37%
CNc1ncc2c(/C=C/C(=O)N3CCC(OC)CC3)nn(Cc3cccc(C(F)(F)F)c3)c2n1  remaining activity (Mitogen-activated protein kinase kinase kinase 14 (MAP3K14, Homo sapiens, UniProt Q99558); enzyme activity, inhibitor, radiometric; 1 µM): 105%
CC(C)(C)c1ccc(C[C@H](NC(=O)[C@H](Cc2cscn2)NC(=O)CCc2ccccc2)C(=O)N[C@@H](CCCNC(=N)N)C(=O)c2nc3ccccc3s2)cc1  remaining activity (ST14; enzyme activity, inhibitor; 0.1 µM): 80%
C=CC(=O)N1CCC(COCC(=O)N2CCN(c3nc(-c4cnc(N)nc4C(F)F)nc(N4CCOC[C@@H]4C)n3)CC2)CC1  remaining binding (Mitogen-activated protein kinase kinase kinase kinase 1 (MAP4K1, Homo sapiens, UniProt Q92918); binding, competition with immobilised ligand; 1 µM): 100%
N=C(N)NCCC[C@H](NC(=O)[C@H](Cc1ccc(-c2ccccc2)cc1)NC(=O)[C@H](Cc1cscn1)NC(=O)CCc1ccccc1)C(=O)c1nc2ccccc2s1  remaining activity (ST14; enzyme activity, inhibitor; 0.1 µM): 30%
Cc1cc([C@@H](C)Nc2ccccc2C(=O)O)c2nc(N3CCC(F)(F)CC3)c(C#N)c(=O)n2c1  remaining binding (Tyrosine-protein kinase ZAP-70 (ZAP70, Homo sapiens, UniProt P43403); binding, competition with immobilised ligand; 1 µM): 100%
CC(=O)Nc1c(N)nc(SCC(=O)NN)[nH]c1=O  inhibition (CDK2 with cyclin A2; enzyme activity, inhibitor; 5 nM): 14.6%
C[C@H]1c2nc3ccccc3c(-c3ccccc3)c2[C@H]2C[C@@H]1N(Cc1ccccc1)C[C@]2(C)O  inhibition (Delta-type opioid receptor (Oprd1, Rattus norvegicus, UniProt P33533); ligand displacement, radioligand; 1 µM): 0%
CC(C)C[C@@H](C(=O)N[C@@H](CCCNC(=N)N)C(=O)c1nc2ccccc2s1)N(C)C(=O)[C@H](Cc1cscn1)NC(=O)CCc1ccccc1  remaining activity (ST14; enzyme activity, inhibitor; 0.1 µM): 50%
CNC(=O)c1cc(Oc2ccc(NC(=O)Nc3ccc(Cl)c(C(F)(F)F)c3)cc2)ccn1  inhibition (CDK2 with cyclin A2; enzyme activity, inhibitor; 1 nM): 19.6%
COc1cc(-c2cncc3c2CN(C)Cc2cc(N4CCNCC4)ccc2-3)cc(OC)c1OC  remaining activity (Angiopoietin-1 receptor (TEK, Homo sapiens, UniProt Q02763, Y897S); enzyme activity, inhibitor; 1 µM): 102%
